Results as given in ChEMBL document CHEMBL1208778, “Synthesis and anti-cancer activity of chalcone linked imidazolones” (2010).
Blank lines part the entries; values can stand above or below the compound they belong to. The source made the active and inactive calls. No cut-off for these calls is given here.

Columns and labels:
[1] = system: MCF7; test: Cell cycle arrest in human MCF7 cells assessed as accumulation at S phase at 10 uM after 24 hrs by FACS analysis; type: functional
Summary of the method: (§1)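 MCF-7 breast carcinoma cells were exposed to 10 µM test compound for 24 h, with DMSO as the vehicle control. Cell-cycle distribution was read by FACS as the percentage of cells in G0, G1, S and G2/M.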

[2] = system: Malme-3M; test: Growth inhibition of human MALME-3M cells; type: functional
Summary of the method: (§2)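 Five-dose testing was run within the NCI (Bethesda) in vitro Anticancer Screen Program on a panel of 53 human tumour cell lines from nine cancer types. Growth inhibition is reported as GI50.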

[3] = system: OVCAR-3; test: Growth inhibition of human OVCAR-3 cells; type: functional; summary of the method: as §2
[4] = system: SN12C; test: Growth inhibition of human SN12C cells; type: functional
Summary of the method: (§3)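 Compounds that passed a preliminary screen were tested at five doses in the NCI (Bethesda) in vitro Anticancer Screen Program against a 53-line human tumour panel spanning leukemia, lung, colon, CNS, melanoma, ovarian, renal, prostate and breast. Growth inhibition is reported as GI50.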

[5] = system: U-251; test: Growth inhibition of human U251 cells; type: functional; summary of the method: as §3
[6] = system: NCI/ADR-RES; test: Growth inhibition of human NCI/ADR-RES cells; type: functional; summary of the method: as §2
[7] = system: SF-268; test: Growth inhibition of human SF268 cells; type: functional; summary of the method: as §2
[8] = system: HOP-62; test: Growth inhibition of human HOP62 cells; type: functional; summary of the method: as §2
[9] = system: LOX IMVI; test: Growth inhibition of human LOXIMVI cells; type: functional; summary of the method: as §2
[10] = system: HT-29; test: Growth inhibition of human HT-29 cells; type: functional; summary of the method: as §2
[11] = system: SK-OV-3; test: Growth inhibition of human SKOV3 cells; type: functional; summary of the method: as §3
[12] = system: RXF 393; test: Growth inhibition of human RXF393 cells; type: functional; summary of the method: as §2
[13] = system: SK-MEL-5; test: Growth inhibition of human SK-MEL-5 cells; type: functional; summary of the method: as §2
[14] = system: HOP-92; test: Growth inhibition of human HOP92 cells; type: functional; summary of the method: as §2
[15] = system: SNB-19; test: Growth inhibition of human SNB19 cells; type: functional; summary of the method: as §3
[16] = system: CAKI-1; test: Growth inhibition of human Caki1 cells; type: functional; summary of the method: as §2
[17] = system: KM12; test: Growth inhibition of human KM12 cells; type: functional; summary of the method: as §2
[18] = system: HCT-15; test: Growth inhibition of human HCT15 cells; type: functional; summary of the method: as §2
[19] = system: HCT-116; test: Growth inhibition of human HCT116 cells; type: functional; summary of the method: as §2
[20] = system: UACC-257; test: Growth inhibition of human UACC257 cells; type: functional; summary of the method: as §3
[21] = system: NCI-H226; test: Growth inhibition of human NCI-H226 cells; type: functional; summary of the method: as §2
[22] = system: SNB-75; test: Growth inhibition of human SNB75 cells; type: functional; summary of the method: as §3
[23] = system: TK-10; test: Growth inhibition of human TK10 cells; type: functional; summary of the method: as §3
[24] = system: UACC-62; test: Growth inhibition of human UACC62 cells; type: functional; summary of the method: as §3
[25] = system: A498; test: Growth inhibition of human A498 cells; type: functional; summary of the method: as §2
[26] = system: NCI-H522; test: Growth inhibition of human NCI-H522 cells; type: functional; summary of the method: as §2
[27] = system: MCF7; test: Cell cycle arrest in human MCF7 cells assessed as accumulation at G1 phase at 10 uM after 24 hrs by FACS analysis; type: functional; summary of the method: as §1
[28] = system: SK-MEL-28; test: Growth inhibition of human SK-MEL-28 cells; type: functional; summary of the method: as §2
[29] = system: SK-MEL-2; test: Growth inhibition of human SK-MEL-2 cells; type: functional; summary of the method: as §2
[30] = system: SF-539; test: Growth inhibition of human SF539 cells; type: functional; summary of the method: as §2
[31] = system: MCF7; test: Cell cycle arrest in human MCF7 cells assessed as accumulation at S phase at 30 uM after 24 hrs by FACS analysis; type: functional
Summary of the method: (§4)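 MCF-7 cells were treated at 30 µM for 24 h alongside a DMSO control. Fractions in G0, G1, S and G2/M phases were measured by FACS, and values are means of three experiments.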

[32] = system: ACHN; test: Growth inhibition of human ACHN cells; type: functional; summary of the method: as §2
[33] = system: MDA-MB-231; test: Growth inhibition of human MDA-MB-231 cells; type: functional; summary of the method: as §2
[34] = system: NCI-H23; test: Growth inhibition of human NCI-H23 cells; type: functional; summary of the method: as §2
[35] = system: OVCAR-8; test: Growth inhibition of human OVCAR8 cells; type: functional; summary of the method: as §2
[36] = system: MDA-MB-435; test: Growth inhibition of human MDA-MB-435 cells; type: functional; summary of the method: as §2
[37] = system: T47D; test: Growth inhibition of human T47D cells; type: functional; summary of the method: as §3
[38] = system: A549; test: Growth inhibition of human A549 cells; type: functional; summary of the method: as §2
[39] = system: NCI-H460; test: Growth inhibition of human NCI-H460 cells; type: functional; summary of the method: as §2
[40] = system: UO-31; test: Growth inhibition of human UO31 cells; type: functional; summary of the method: as §3
[41] = system: HCC 2998; test: Growth inhibition of human HCC2998 cells; type: functional; summary of the method: as §2
[42] = system: SF-295; test: Growth inhibition of human SF295 cells; type: functional; summary of the method: as §2
[43] = system: EKVX; test: Growth inhibition of human EKVX cells; type: functional; summary of the method: as §2
[44] = system: COLO 205; test: Growth inhibition of human COLO205 cells; type: functional; summary of the method: as §2
[45] = system: MCF7; test: Cell cycle arrest in human MCF7 cells assessed as accumulation at G2/M phase at 10 uM after 24 hrs by FACS analysis; type: functional; summary of the method: as §1
[46] = system: M14; test: Growth inhibition of human M14 cells; type: functional; summary of the method: as §2
[47] = system: OVCAR-4; test: Growth inhibition of human OVCAR4 cells; type: functional; summary of the method: as §2
[48] = system: MCF7; test: Cell cycle arrest in human MCF7 cells assessed as accumulation at G0 phase at 10 uM after 24 hrs by FACS analysis; type: functional; summary of the method: as §1
[49] = system: NCI-H322M; test: Growth inhibition of human NCI-H322M cells; type: functional; summary of the method: as §2
[50] = Growth inhibition of human RPMI8266 cells; type: functional; summary of the method: as §2
[51] = system: OVCAR-5; test: Growth inhibition of human OVCAR5 cells; type: functional; summary of the method: as §2
[52] = system: K562; test: Growth inhibition of human K562 cells; type: functional; summary of the method: as §2
[53] = system: MCF7; test: Cell cycle arrest in human MCF7 cells assessed as accumulation at G0 phase at 30 uM after 24 hrs by FACS analysis; type: functional; summary of the method: as §4
[54] = system: SW-620; test: Growth inhibition of human SW620 cells; type: functional; summary of the method: as §3
[55] = Growth inhibition of human Hs 578T cells; type: functional; summary of the method: as §2
[56] = system: MCF7; test: Growth inhibition of human MCF7 cells; type: functional; summary of the method: as §2
[57] = system: 786-0; test: Growth inhibition of human 786-0 cells; type: functional; summary of the method: as §2
[58] = system: MCF7; test: Cell cycle arrest in human MCF7 cells assessed as accumulation at G2/M phase at 30 uM after 24 hrs by FACS analysis; type: functional; summary of the method: as §4
[59] = system: PC-3; test: Growth inhibition of human PC3 cells; type: functional; summary of the method: as §2
[60] = system: BT-549; test: Growth inhibition of human BT549 cells; type: functional; summary of the method: as §2
[61] = system: MCF7; test: Cell cycle arrest in human MCF7 cells assessed as accumulation at G1 phase at 30 uM after 24 hrs by FACS analysis; type: functional; summary of the method: as §4
[62] = system: MCF7; test: Induction of apoptosis in human MCF7 cells assessed as […] in PARP cleavage at 30 uM after 24 hrs by Western blot analysis; type: functional, cell-based
Summary of the method: (§5)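 MCF-7 breast carcinoma cells were exposed to 30 µM compound for 24 h, with CA-4 as positive control. Cell lysates were then immunoblotted with antibodies to procaspase-7 and cleavage-specific PARP, using β-actin as loading control.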

[63] = system: MCF7; test: Induction of apoptosis in human MCF7 cells assessed as decrease in procaspase 7 level at 30 uM after 24 hrs by Western blot analysis; type: functional, cell-based; summary of the method: as §5

GI50 [3]: 2700 nM
GI50 [5]: 3.45 µM
GI50 [10]: 3.84 µM
GI50 [11]: 4.77 µM
GI50 [13]: 2630 nM
GI50 [18]: 3.15 µM
GI50 [19]: 1930 nM
GI50 [21]: 4.1 µM
GI50 [26]: 3.48 µM
GI50 [28]: 2030 nM
GI50 [29]: 5.54 µM
GI50 [32]: 3.4 µM
GI50 [33]: 5.25 µM
GI50 [34]: 2850 nM
GI50 [35]: 4.97 µM
GI50 [36]: 3.35 µM
GI50 [37]: 3.6 µM
GI50 [38]: 4.14 µM
GI50 [39]: 3.23 µM
GI50 [41]: 2320 nM
GI50 [44]: 6.61 µM
GI50 [47]: 6.08 µM
GI50 [49]: 8.2 µM
GI50 [51]: 3.38 µM
GI50 [52]: 2350 nM
GI50 [54]: 2500 nM
GI50 [56]: 3.18 µM
GI50 [57]: 4.53 µM
GI50 [59]: 3.05 µM
GI50 [60]: 4.57 µM
Compound: COc1ccc(-c2cn(-c3cccc(C(=O)/C=C/c4ccc(O)c(OC)c4)c3)c(=O)[nH]2)cc1
Activity [1]: 14%
GI50 [2]: 4.42 µM
GI50 [4]: 4.11 µM
GI50 [6]: 2560 nM
GI50 [7]: 3.4 µM
GI50 [8]: 5.15 µM
GI50 [9]: 2440 nM
GI50 [12]: 5.85 µM
GI50 [14]: 2960 nM
GI50 [15]: 5.84 µM
GI50 [16]: 4.99 µM
GI50 [17]: 1770 nM
GI50 [20]: 13.3 µM
GI50 [22]: 4.73 µM
GI50 [23]: 6.08 µM
GI50 [24]: 3.96 µM
GI50 [25]: 3.72 µM
Activity [27]: 57.66%
GI50 [30]: 2250 nM
Activity [31]: 16%
GI50 [40]: 5.19 µM
GI50 [42]: 13.9 µM
GI50 [43]: 13.4 µM
Activity [45]: 26.18%
GI50 [46]: 5.14 µM
Activity [48]: 2.16%
GI50 [50]: 1350 nM
Activity [53]: 20.5%
GI50 [55]: 4.25 µM
Activity [58]: 9%
Activity [61]: 54.5%

Compound: COc1ccc(/C=C\c2cc(OC)c(OC)c(OC)c2)cc1O [COMBRETASTATIN A4]
Activity [1]: 9.96%
Activity [62]: inactive
Activity [63]: inactive
Activity [27]: 11.79%
Activity [31]: 39.63%
Activity [45]: 68.8%
Activity [48]: 9.45%
Activity [53]: 11.64%
Activity [58]: 23.69%
Activity [61]: 25.04%
